Calls of active or inactive are those of the source. The calls are words filed in the database; no cut-off is given here.
What was measured:
Leishmania donovani = experiment: Antiprotozoal activity against amastigotes of Leishmania donovani MHOM/ET/67/L82 by alamar blue assay; format: functional, organism-based
Summary of the method: (§1)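 Alamar blue read-out; IC50 determined against bloodstream-form STIB900 trypanosomes, axenically grown L. donovani MHOM/ET/67/L82 amastigotes, or rat skeletal myoblast L-6 cells (cytotoxicity).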

[1] = Selectivity index, ratio of IC50 for rat L6 cells to IC50 for Trypanosoma brucei rhodesiense STIB900; format: toxicity, cell-based; details: L6 cells versus Trypanosoma brucei rhodesiense STIB900, read-out: Ratio IC50
Summary of the method: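 Selectivity index = IC50 (rat L-6 myoblasts)/IC50 (T. b. rhodesiense STIB900 bloodstream forms). Both IC50 values were determined by Alamar blue assay.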

L6 = experiment: Cytotoxicity against rat L6 cells; format: cell-based; summary of the method: as §1
[2] = tested on: Trypanosoma brucei rhodesiense; experiment: Antiprotozoal activity against bloodstream forms of Trypanosoma brucei rhodesiense STIB900 by alamar blue assay; format: functional, organism-based; summary of the method: as §1
Plasmodium falciparum = experiment: Antiprotozoal activity against chloroquine and pyrimethamine-resistant erythrocytic stages of Plasmodium falciparum K1 by [3H]hypoxanthine incorporation assay; format: functional, organism-based
Summary of the method: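 P. falciparum K1 (chloroquine- and pyrimethamine-resistant) erythrocytic stages; IC50 determined by [3H]hypoxanthine incorporation assay.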

Trypanosoma cruzi = experiment: Antiprotozoal activity against trypomastigote forms of Trypanosoma cruzi Tulahuen C2C4 expressing LacZ by colorimetric CPRG assay
[3] = Selectivity index, ratio of IC50 for rat L6 cells to IC50 for chloroquine and pyrimethamine-resistant erythrocytic stages of Plasmodium falciparum K1; format: toxicity, cell-based; details: L6 cells versus Plasmodium falciparum K1 erythrocytic stages, read-out: Ratio IC50
Summary of the method: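 Selectivity index = IC50 (rat L-6 myoblasts, Alamar blue assay)/IC50 (P. falciparum K1 erythrocytic stages, [3H]hypoxanthine incorporation assay).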

[4] = tested on: Trypanosoma brucei rhodesiense; experiment: Antitrypanosomal activity against Trypanosoma brucei rhodesiense STIB900 infected in NMRI mouse assessed as host survival after 60 days at 50 mg/kg, po qd for 4 days administered after 3 to 6 days postinfection; format: functional, organism-based; design: dose 50 mg/kg
Summary of the method: (§2)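 Female NMRI mice infected ip with 2 10^4 bloodstream STIB900 forms; groups of four dosed ip (4 × 20 mg/kg) or orally (4 × 50 mg/kg) on days 3–6 post-infection; untreated infected controls. Tail-blood parasitemia followed to day 60; surviving aparasitemic mice at day 60 counted cured; mean survival and relapse days recorded.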

[5] = tested on: Trypanosoma brucei rhodesiense; experiment: Antitrypanosomal activity against Trypanosoma brucei rhodesiense STIB900 infected in NMRI mouse assessed as host survival after 60 days at 20 mg/kg, ip qd for 4 days administered after 3 to 6 days postinfection; format: functional, organism-based; design: dose 20 mg/kg; summary of the method: as §2
[6] = tested on: Trypanosoma brucei rhodesiense; experiment: Antitrypanosomal activity against Trypanosoma brucei rhodesiense STIB900 infected in NMRI mouse assessed as day of host death after 60 days at 20 mg/kg, ip qd for 4 days administered after 3 to 6 days postinfection; format: functional; details: route intraperitoneal
Summary of the method: (§3)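 Female NMRI mice infected ip with 2 104 bloodstream forms of T. b. rhodesiense STIB900. Groups of four mice were treated ip (4 × 20 mg/kg) or po (4 × 50 mg/kg) on four consecutive days, days 3–6 postinfection. Untreated infected controls were included. Tail blood parasitemia was monitored to day 60. Day of death was recorded (cured mice counted as >60) to give mean survival days.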

[7] = tested on: Trypanosoma brucei rhodesiense; experiment: Antitrypanosomal activity against Trypanosoma brucei rhodesiense STIB900 infected in NMRI mouse assessed as day of host death after 60 days at 50 mg/kg, po qd for 4 days administered after 3 to 6 days postinfection; format: functional; summary of the method: as §3

Row | Compound | IC50 (Leishmania donovani) [µM] | selectivity ratio [1] | IC50 (L6) [µM] | IC50 [2] [µM] | IC50 (Plasmodium falciparum) [nM] | IC50 (Trypanosoma cruzi) [µM] | selectivity ratio [3] | Activity [4] | Activity [5] | Activity [6] [days] | Activity [7] [days]
1 | c1cc(Nc2ccc(NC3=NCCS3)cc2)ccc1NC1=NCCS1 | 120 | 4.7 | 52 | 11.1 | 2430 | 30 | 21 |  |  |  | 
2 | c1cc(Nc2ccc(NC3=NCCN3OC3CCCCO3)cc2)ccc1NC1=NCCN1OC1CCCCO1 (stereo not given) | 41 | 17 | 20 | 1.18 | 750 | 24 | 26 | inactive | inactive | 7 | 7
3 | CCON1CCN=C1Nc1ccc(Nc2ccc(NC3=NCCN3OCC)cc2)cc1 | 62 | 55 | 40 | 0.73 | 590 | 87 | 68 | inactive | inactive | 7 | 7
4 | CCON(CCNC(=S)Nc1ccc(Nc2ccc(NC(=S)NCCN(OCC)S(=O)(=O)c3ccccc3[N+](=O)[O-])cc2)cc1)S(=O)(=O)c1ccccc1[N+](=O)[O-] | 14 |  | 67 | 14.9 | 1940 | > 104 | 35 |  |  |  | 
5 | c1cc(Nc2ccc(NC3=NCCN3)cc2)ccc1NC1=NCCN1 |  | 3070 |  |  | 9 |  | 24100 | inactive | Active | >60 | 7.75
6 | CON(CCNC(=S)Nc1ccc(Nc2ccc(NC(=S)NCCN(OC)S(=O)(=O)c3ccccc3[N+](=O)[O-])cc2)cc1)S(=O)(=O)c1ccccc1[N+](=O)[O-] | 68 |  | > 107 | 61.3 | 1810 | > 108 |  |  |  |  | 
7 | CON1CCN=C1Nc1ccc(Nc2ccc(NC3=NCCN3OC)cc2)cc1 | 39 | 65.6 | 54 | 0.83 | 450 | 136 | 120 | inactive | inactive | 7 | 7
8 | ON1CCN=C1Nc1ccc(Nc2ccc(NC3=NCCN3O)cc2)cc1 | 58 | 236 | 92 | 0.37 | 55 | > 204 | 1670 | inactive | inactive | 25.3 | 7
9 | O=C1c2ccccc2C(=O)N1CCN(OCc1ccccc1)C(=S)Nc1ccc(Nc2ccc(NC(=S)N(CCN3C(=O)c4ccccc4C3=O)OCc3ccccc3)cc2)cc1 | 36 |  | > 102 | 86.7 | 1360 | > 100 |  |  |  |  | 
10 | CON(CCN1C(=O)c2ccccc2C1=O)C(=S)Nc1ccc(Nc2ccc(NC(=S)N(CCN3C(=O)c4ccccc4C3=O)OC)cc2)cc1 | 69 |  | > 124 | 73.8 | 2640 | > 124 |  |  |  |  | 
11 | c1ccc(CON2CCN=C2Nc2ccc(Nc3ccc(NC4=NCCN4OCc4ccccc4)cc3)cc2)cc1 | 104 | 34.7 | 11 | 0.32 | 200 | 6.6 | 56 | inactive | inactive | 7 | 7

From ChEMBL document CHEMBL1649414, “Synthesis and antiprotozoal activity of N-alkoxy analogues of the trypanocidal lead compound 4,4'-bis(imidazolinylamino)diphenylamine with improved human blood-brain barrier permeability” (J Med Chem, 2011)
